Measurements as given in ChEMBL document CHEMBL1275385, “Discovery and biological evaluation of potent, selective, orally bioavailable, pyrazine-based blockers of the Na(v)1.8 sodium channel with efficacy in a model of neuropathic pain” (Bioorg Med Chem, 2010).
Values after ≈ are worked out from the molar mass of the structure shown.

target: Sodium channel protein type 10 subunit alpha (Mus musculus, UniProt Q6QIY3); assay: Inhibition of mouse NaV1.8 expressed in HEK293 cells by isotopic efflux assay; format: cell-based; conditions: not given
How it was run: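 HEK293 cells stably expressing mouse Nav1.8 were loaded overnight with radiotracer, then stimulated. Efflux was read at a single time point on the linear part of the efflux curve. % inhibition = (1 − [test − reference blocker]/[control − reference blocker]) × 100. Eight-point concentration–response curves run in duplicate gave the IC50.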

Sequence of Sodium channel protein type 10 subunit alpha (Mus musculus, UniProt Q6QIY3) (Q6QIY3 whole entry): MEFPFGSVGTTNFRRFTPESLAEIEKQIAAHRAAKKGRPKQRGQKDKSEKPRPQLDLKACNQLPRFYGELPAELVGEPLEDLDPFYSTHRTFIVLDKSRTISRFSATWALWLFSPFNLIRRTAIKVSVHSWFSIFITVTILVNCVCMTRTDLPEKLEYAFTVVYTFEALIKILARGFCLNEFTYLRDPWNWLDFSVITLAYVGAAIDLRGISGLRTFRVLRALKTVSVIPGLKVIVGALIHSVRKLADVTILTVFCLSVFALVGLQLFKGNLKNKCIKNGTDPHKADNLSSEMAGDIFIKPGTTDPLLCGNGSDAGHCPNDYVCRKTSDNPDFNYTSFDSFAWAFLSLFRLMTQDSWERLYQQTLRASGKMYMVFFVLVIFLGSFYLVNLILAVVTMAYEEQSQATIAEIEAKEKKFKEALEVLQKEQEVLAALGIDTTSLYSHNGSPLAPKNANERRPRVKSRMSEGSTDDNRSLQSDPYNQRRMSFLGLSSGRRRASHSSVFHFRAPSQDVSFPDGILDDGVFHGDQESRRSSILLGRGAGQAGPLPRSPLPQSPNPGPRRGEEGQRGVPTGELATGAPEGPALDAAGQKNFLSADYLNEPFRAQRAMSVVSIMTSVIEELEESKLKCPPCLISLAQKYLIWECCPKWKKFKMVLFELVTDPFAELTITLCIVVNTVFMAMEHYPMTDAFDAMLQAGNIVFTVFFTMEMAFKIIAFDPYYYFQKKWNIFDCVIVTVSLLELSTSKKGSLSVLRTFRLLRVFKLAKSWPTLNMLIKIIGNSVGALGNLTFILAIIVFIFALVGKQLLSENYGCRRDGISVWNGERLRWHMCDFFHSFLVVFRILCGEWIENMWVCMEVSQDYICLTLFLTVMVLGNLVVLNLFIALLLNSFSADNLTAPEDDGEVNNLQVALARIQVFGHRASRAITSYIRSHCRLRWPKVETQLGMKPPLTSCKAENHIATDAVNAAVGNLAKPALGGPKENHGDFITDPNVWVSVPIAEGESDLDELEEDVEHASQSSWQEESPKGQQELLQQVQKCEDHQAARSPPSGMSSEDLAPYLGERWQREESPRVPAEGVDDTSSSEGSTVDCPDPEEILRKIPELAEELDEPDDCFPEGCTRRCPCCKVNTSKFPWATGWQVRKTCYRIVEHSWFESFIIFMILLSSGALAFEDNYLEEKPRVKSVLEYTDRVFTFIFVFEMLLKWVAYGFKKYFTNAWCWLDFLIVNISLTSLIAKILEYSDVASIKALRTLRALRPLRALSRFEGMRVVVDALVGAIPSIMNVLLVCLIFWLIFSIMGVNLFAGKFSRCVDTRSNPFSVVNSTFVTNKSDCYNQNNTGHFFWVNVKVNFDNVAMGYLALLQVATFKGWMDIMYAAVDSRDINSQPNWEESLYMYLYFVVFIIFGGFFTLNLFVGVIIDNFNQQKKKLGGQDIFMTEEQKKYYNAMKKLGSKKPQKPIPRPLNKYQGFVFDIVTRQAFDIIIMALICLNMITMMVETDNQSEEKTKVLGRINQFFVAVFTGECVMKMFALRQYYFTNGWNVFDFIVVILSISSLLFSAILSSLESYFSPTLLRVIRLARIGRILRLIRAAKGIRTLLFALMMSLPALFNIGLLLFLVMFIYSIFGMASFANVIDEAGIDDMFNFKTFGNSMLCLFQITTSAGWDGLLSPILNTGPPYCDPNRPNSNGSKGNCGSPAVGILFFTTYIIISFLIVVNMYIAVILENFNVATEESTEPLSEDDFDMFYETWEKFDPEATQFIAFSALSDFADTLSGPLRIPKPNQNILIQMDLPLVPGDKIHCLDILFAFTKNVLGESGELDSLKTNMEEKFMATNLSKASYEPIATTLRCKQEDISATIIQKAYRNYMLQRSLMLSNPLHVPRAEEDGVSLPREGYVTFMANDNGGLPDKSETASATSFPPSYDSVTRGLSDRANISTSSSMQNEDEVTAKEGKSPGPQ

Row | SMILES | IC50
1 | CCOc1ccc(-c2cncc(C(=O)NCc3ccccc3C)n2)cc1 | 110 nM
2 | Cc1cccc(NC(=O)c2cncc(-c3ccc(OC(F)(F)F)cc3)n2)c1 | 66 nM
3 | O=C(NCc1cccnc1N1CCCC1)c1cncc(-c2ccc(Cl)cc2)n1 | 210 nM
4 | Cc1cc(C)cc(NC(=O)c2cncc(-c3ccc(OC(F)(F)F)cc3)n2)c1 | 58 nM
5 | O=C(NCc1cccnc1)c1cncc(-c2ccc(Cl)cc2)n1 | 11000 nM
6 | CC(C)Oc1cccc(NC(=O)c2cncc(-c3ccc(C#N)cc3)n2)c1 | 730 nM
7 | O=C(Nc1cccnc1)c1cncc(-c2ccc(Cl)cc2)n1 | 18000 nM
8 | O=C(NCc1ccncc1N1CCOCC1)c1cncc(-c2ccc(Cl)cc2)n1 | 4140 nM
9 | CCOc1ccc(-c2cncc(C(=O)Nc3cc(C)cc(C)c3)n2)cc1 | 56 nM
10 | Cc1ccccc1CNC(=O)c1cncc(-c2ccc(Cl)cc2)n1 | 1340 nM
11 | COc1cc(NC(=O)c2cncc(-c3ccc(Cl)cc3)n2)cc(OC)c1 | 1070 nM

target: T1, Sodium channel protein type 2 subunit alpha (Homo sapiens, UniProt Q99250); assay: Inhibition of human recombinant NaV1.2 by electrophysiology; conditions: not given
How it was run: (§1)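 Whole-cell voltage clamp of HEK-293 cells expressing recombinant human Nav1.2. Membrane potential was held at the V1/2 of steady-state inactivation, −60 mV. Compounds came from 10 mM DMSO stocks, diluted in extracellular solution (final DMSO <0.1%) and perfused at 1–2 mL/min at room temperature (21–25 °C). Tested at 1–3 concentrations with 2–6 measurements each; estimates averaged. Single-point data given as % inhibition at 3 µM.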

Row | SMILES | IC50
12 | CCOc1ccc(-c2cncc(C(=O)NCc3ccccc3C)n2)cc1 | 470 nM
13 | Cc1cccc(NC(=O)c2cncc(-c3ccc(OC(F)(F)F)cc3)n2)c1 | 2200 nM
14 | O=C(NCc1cccnc1N1CCCC1)c1cncc(-c2ccc(Cl)cc2)n1 | 1000 nM
15 | CC(C)Oc1cccc(NC(=O)c2cncc(-c3ccc(C#N)cc3)n2)c1 | 9100 nM
16 | CCOc1ccc(-c2cncc(C(=O)Nc3cc(C)cc(C)c3)n2)cc1 | 360 nM
17 | COc1cc(NC(=O)c2cncc(-c3ccc(Cl)cc3)n2)cc(OC)c1 | 6200 nM

target: Sodium channel protein type 10 subunit alpha (Homo sapiens, UniProt Q9Y5Y9); assay: Inhibition of human recombinant NaV1.8 expressed in HEK293 cells by conventional voltage clamp electrophysiology assay; format: cell-based; conditions: not given
How it was run: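 HEK-293 cells stably expressing human Nav1.8 were recorded by conventional whole-cell voltage clamp with the holding potential at the inactivation V1/2, −40 mV. DMSO stocks (10 mM) were diluted into extracellular solution (final DMSO <0.1%) and gravity-perfused at 1–2 mL/min at 21–25 °C. Each compound was run at 1–3 concentrations with 2–6 measurements each; estimates averaged.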

Sequence of Sodium channel protein type 10 subunit alpha (Homo sapiens, UniProt Q9Y5Y9) (Q9Y5Y9 whole entry, the tested form may be a part): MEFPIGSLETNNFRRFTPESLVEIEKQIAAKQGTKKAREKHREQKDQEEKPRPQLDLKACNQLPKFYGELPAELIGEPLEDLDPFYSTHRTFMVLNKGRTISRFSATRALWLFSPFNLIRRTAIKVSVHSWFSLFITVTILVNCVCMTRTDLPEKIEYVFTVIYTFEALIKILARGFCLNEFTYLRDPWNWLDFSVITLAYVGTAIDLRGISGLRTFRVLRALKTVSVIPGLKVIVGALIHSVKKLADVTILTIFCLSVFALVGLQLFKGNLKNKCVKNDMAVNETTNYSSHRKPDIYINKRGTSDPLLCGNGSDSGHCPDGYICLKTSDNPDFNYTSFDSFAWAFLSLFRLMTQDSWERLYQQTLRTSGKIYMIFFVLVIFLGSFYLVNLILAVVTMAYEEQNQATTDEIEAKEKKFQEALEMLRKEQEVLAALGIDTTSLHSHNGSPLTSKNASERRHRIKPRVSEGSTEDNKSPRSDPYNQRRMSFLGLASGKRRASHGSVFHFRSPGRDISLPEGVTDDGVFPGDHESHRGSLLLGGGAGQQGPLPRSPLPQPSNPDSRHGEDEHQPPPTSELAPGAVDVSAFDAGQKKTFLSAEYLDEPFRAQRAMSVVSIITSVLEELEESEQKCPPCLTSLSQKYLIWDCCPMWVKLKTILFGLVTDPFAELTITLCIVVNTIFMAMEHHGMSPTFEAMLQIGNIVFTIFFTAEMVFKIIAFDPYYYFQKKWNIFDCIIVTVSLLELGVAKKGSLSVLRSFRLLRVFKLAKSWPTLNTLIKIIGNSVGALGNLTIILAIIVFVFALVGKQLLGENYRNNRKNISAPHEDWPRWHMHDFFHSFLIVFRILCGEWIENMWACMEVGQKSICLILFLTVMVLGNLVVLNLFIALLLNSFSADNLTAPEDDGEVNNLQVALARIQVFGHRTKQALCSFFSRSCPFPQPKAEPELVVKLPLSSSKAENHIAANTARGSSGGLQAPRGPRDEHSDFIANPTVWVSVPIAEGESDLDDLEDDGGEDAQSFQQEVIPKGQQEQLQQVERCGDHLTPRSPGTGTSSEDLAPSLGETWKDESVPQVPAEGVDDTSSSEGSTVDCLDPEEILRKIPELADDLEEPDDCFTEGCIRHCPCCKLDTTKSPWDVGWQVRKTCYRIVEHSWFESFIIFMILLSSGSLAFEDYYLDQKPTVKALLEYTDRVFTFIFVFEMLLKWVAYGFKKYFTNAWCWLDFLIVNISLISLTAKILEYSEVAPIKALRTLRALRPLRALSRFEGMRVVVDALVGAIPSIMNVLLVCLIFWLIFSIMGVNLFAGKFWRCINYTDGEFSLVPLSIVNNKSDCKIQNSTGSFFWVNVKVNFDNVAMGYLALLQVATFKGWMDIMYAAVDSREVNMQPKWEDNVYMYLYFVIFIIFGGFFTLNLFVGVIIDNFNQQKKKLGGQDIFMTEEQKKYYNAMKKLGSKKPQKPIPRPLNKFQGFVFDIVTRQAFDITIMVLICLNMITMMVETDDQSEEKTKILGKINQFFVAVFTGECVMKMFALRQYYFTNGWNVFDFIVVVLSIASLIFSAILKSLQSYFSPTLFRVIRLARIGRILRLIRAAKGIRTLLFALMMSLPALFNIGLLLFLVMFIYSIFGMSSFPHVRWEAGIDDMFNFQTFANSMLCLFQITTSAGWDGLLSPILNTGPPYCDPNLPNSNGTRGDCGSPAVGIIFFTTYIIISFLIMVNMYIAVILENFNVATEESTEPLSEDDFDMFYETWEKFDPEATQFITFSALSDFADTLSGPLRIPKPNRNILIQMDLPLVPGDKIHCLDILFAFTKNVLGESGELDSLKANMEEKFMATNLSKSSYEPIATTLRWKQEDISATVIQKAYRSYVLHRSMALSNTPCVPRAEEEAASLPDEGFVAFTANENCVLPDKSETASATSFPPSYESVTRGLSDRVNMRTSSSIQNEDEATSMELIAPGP

Row | SMILES | IC50
18 | CCOc1ccc(-c2cncc(C(=O)NCc3ccccc3C)n2)cc1 | 2 nM
19 | Cc1cccc(NC(=O)c2cncc(-c3ccc(OC(F)(F)F)cc3)n2)c1 | 5 nM
20 | O=C(NCc1cccnc1N1CCCC1)c1cncc(-c2ccc(Cl)cc2)n1 | 30 nM
21 | CC(C)Oc1cccc(NC(=O)c2cncc(-c3ccc(C#N)cc3)n2)c1 | 49 nM
22 | O=C(NCc1ccncc1N1CCOCC1)c1cncc(-c2ccc(Cl)cc2)n1 | 320 nM
23 | CCOc1ccc(-c2cncc(C(=O)Nc3cc(C)cc(C)c3)n2)cc1 | 2 nM
24 | Cc1ccccc1CNC(=O)c1cncc(-c2ccc(Cl)cc2)n1 | 27 nM
25 | COc1cc(NC(=O)c2cncc(-c3ccc(Cl)cc3)n2)cc(OC)c1 | 6 nM

target: Sodium channel protein type 10 subunit alpha (Rattus norvegicus, UniProt Q62968); assay: Inhibition of tetrodotoxin-resistant NaV1.8 in rat dorsal root ganglion neurons at holding potential -100 mV by whole-cell patch clamp electrophysiology assay; format: tissue-based; conditions: not given

Row | SMILES | IC50
26 | CCOc1ccc(-c2cncc(C(=O)NCc3ccccc3C)n2)cc1 | 19 nM
27 | Cc1cccc(NC(=O)c2cncc(-c3ccc(OC(F)(F)F)cc3)n2)c1 | 16 nM
28 | O=C(NCc1cccnc1N1CCCC1)c1cncc(-c2ccc(Cl)cc2)n1 | 550 nM
29 | CC(C)Oc1cccc(NC(=O)c2cncc(-c3ccc(C#N)cc3)n2)c1 | 130 nM
30 | CCOc1ccc(-c2cncc(C(=O)Nc3cc(C)cc(C)c3)n2)cc1 | 12 nM
31 | Cc1ccccc1CNC(=O)c1cncc(-c2ccc(Cl)cc2)n1 | 110 nM
32 | COc1cc(NC(=O)c2cncc(-c3ccc(Cl)cc3)n2)cc(OC)c1 | 190 nM

test system: not listed separately; assay: Aqueous solubility of the compound; format: physicochemical; conditions: buffer

Row | SMILES | solubility
33 | COc1cc(NC(=O)c2ccc(-c3ccc(Cl)cc3)o2)cc(OC)c1 | < 0.1 µg/mL
34 | CCOc1ccc(-c2cncc(C(=O)NCc3ccccc3C)n2)cc1 | 0.14 µg/mL (≈ 0.403 µM)
35 | Cc1cccc(NC(=O)c2cncc(-c3ccc(OC(F)(F)F)cc3)n2)c1 | < 0.1 µg/mL
36 | O=C(NCc1cccnc1N1CCCC1)c1cncc(-c2ccc(Cl)cc2)n1 | 0.65 µg/mL (≈ 1.65 µM)
37 | Cc1cc(C)cc(NC(=O)c2cncc(-c3ccc(OC(F)(F)F)cc3)n2)c1 | < 0.1 µg/mL
38 | O=C(NCc1cccnc1)c1cncc(-c2ccc(Cl)cc2)n1 | 1 µg/mL (≈ 3.08 µM)
39 | CC(C)Oc1cccc(NC(=O)c2cncc(-c3ccc(C#N)cc3)n2)c1 | 0.08 µg/mL (≈ 0.223 µM)
40 | CCOc1ccc(-c2cncc(C(=O)Nc3cc(C)cc(C)c3)n2)cc1 | < 0.1 µg/mL
41 | Cc1ccccc1CNC(=O)c1cncc(-c2ccc(Cl)cc2)n1 | < 0.1 µg/mL
42 | COc1cc(NC(=O)c2cncc(-c3ccc(Cl)cc3)n2)cc(OC)c1 | < 0.1 µg/mL

test system: not listed separately; assay: Clearance in rat microsomes; format: ADME, Liver, Microsome; conditions: not given

Row | SMILES | CL
43 | COc1cc(NC(=O)c2ccc(-c3ccc(Cl)cc3)o2)cc(OC)c1 | 140 µL/min
44 | CCOc1ccc(-c2cncc(C(=O)NCc3ccccc3C)n2)cc1 | 630 µL/min
45 | CC(C)Oc1cccc(NC(=O)c2cncc(-c3ccc(C#N)cc3)n2)c1 | 120 µL/min

species on record: Homo sapiens; assay: Selectivity ratio of IC50 for human NAv1.8 to IC50 for human Nav1.2; conditions: not given
How it was run: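 Ratio of the IC50 values from whole-cell voltage clamp of human Nav1.8 (held at −40 mV) and human Nav1.2 (held at −60 mV), both expressed in HEK-293 cells. Each channel was held at its inactivation V1/2.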

Row | SMILES | Ratio IC50
46 | COc1cc(NC(=O)c2cncc(-c3ccc(Cl)cc3)n2)cc(OC)c1 | > 1000

target: T1, Sodium channel protein type 2 subunit alpha; assay: Inhibition of human recombinant NaV1.2 at 3 uM by electrophysiology; conditions: not given; how it was run: as §1

Row | SMILES | inhibition
47 | Cc1cc(C)cc(NC(=O)c2cncc(-c3ccc(OC(F)(F)F)cc3)n2)c1 | 93%
48 | Cc1ccccc1CNC(=O)c1cncc(-c2ccc(Cl)cc2)n1 | 2%
